Test results as given in ChEMBL document CHEMBL1134174, “Anti-Helicobacter pylori agents endowed with H2-antagonist properties” (2001).
In brackets after ≈: the same amount, converted by molar mass.

How the values were obtained:
Assay type in all cases: functional
Helicobacter pylori [1] = test: Inhibitory activity was determined against 102R strain of Helicobacter pylori
Helicobacter pylori [2] = test: Minimal concentration needed to inhibit 50% of Helicobacter pylori strain
Summary of the method: (§1)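 Agar dilution MICs on 20 clinical H. pylori strains, two metronidazole resistant, in Columbia agar with horse serum and yeast extract. DMSO solutions diluted twofold serially in agar. Inocula at 0.5 McFarland in Wilkins Chalgren broth, incubated 37 C for 72 h, 10% CO2, microaerobic. MIC50/MIC90 taken as the lowest concentration inhibiting 50% or 90% of strains.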

Helicobacter pylori [3] = test: Minimal concentration needed to inhibit 90% of Helicobacter pylori strain; summary of the method: as §1
Helicobacter pylori [4] = test: Inhibitory activity was determined against NCTC-11637 strain of Helicobacter pylori
Helicobacter pylori [5] = test: Minimal concentration needed to inhibitH. pylori strain
Helicobacter pylori [6] = test: Minimal concentration needed to inhibit Helicobacter pylori strain

Row | SMILES | MIC (Helicobacter pylori [1]) [µg/mL] | MIC50 (Helicobacter pylori [2]) [µg/mL] | MIC90 (Helicobacter pylori [3]) [µg/mL] | MIC (Helicobacter pylori [4]) [µg/mL] | MIC (Helicobacter pylori [5]) [µg/mL] | MIC (Helicobacter pylori [6]) [µg/mL]
1 | N#C/N=[N+](\[O-])c1ccc(C(=O)NCCCC/N=C(\NC#N)NCCCOc2cccc(CN3CCCCC3)c2)cc1 | 8 (≈ 14.3 µM) | 2 (≈ 3.57 µM) | 4 (≈ 7.15 µM) | 4 (≈ 7.15 µM) | 0.25 (≈ 0.447 µM) | –
2 | N#C/N=[N+](\[O-])c1ccc(C(=O)O)cc1 | 0.031 (≈ 0.162 µM) | 0.016 (≈ 0.0837 µM) | 0.031 (≈ 0.162 µM) | 0.0078 (≈ 0.0408 µM) | < 0.0039 | –
3 | N#C/N=[N+](\[O-])c1ccc(C(=O)NCCCCCC/N=C(\NC#N)NCCCOc2cccc(CN3CCCCC3)c2)cc1 | 2 (≈ 3.4 µM) | 1 (≈ 1.7 µM) | 2 (≈ 3.4 µM) | 1 (≈ 1.7 µM) | 0.25 (≈ 0.425 µM) | –
4 | Cc1ncc([N+](=O)[O-])n1CCO [METRONIDAZOLE] | 8 (≈ 46.7 µM) | 0.25 (≈ 1.46 µM) | 8 (≈ 46.7 µM) | 16 (≈ 93.5 µM) | 0.031 (≈ 0.181 µM) | –
5 | N#C/N=[N+](\[O-])c1ccc(C(=O)NCC/N=C(\NC#N)NCCCOc2cccc(CN3CCCCC3)c2)cc1 | 8 (≈ 15 µM) | 8 (≈ 15 µM) | 16 (≈ 30.1 µM) | 16 (≈ 30.1 µM) | – | 0.25 (≈ 0.47 µM)
